pIC50: −log10 of the molar value. Each block holds one compound with its values, some of them ahead of it. Bridge positions count the residues as written; N and C are the ends. Square brackets hold non-standard residues; d marks the D form. Peptide text beside a SMILES is read from it. Cy5.5 = cyanine dye Cy5.5, conjugated as the NHS ester; βAla = NCCC(=O)O
What was measured:
[1] = Stability study in serum-containing culture medium; type: in vitro ADME; settings: DMEM/F-12 with 10% fetal bovine serum, 25°C, over 3 hr, HPLC
In short: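 Peptides were incubated at 25°C in DMEM/F-12 containing 10% FBS. Aliquots taken at intervals were analysed by reverse-phase C-18 HPLC using an acetonitrile/water gradient with 0.1% TFA and UV detection at 230 nm. Intact-peptide peak area was expressed as a percentage of the 0-min area.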

[2] = target: T1, MMP-2 (Homo sapiens, UniProt P08253); test: In vitro MMP-2 inhibition assay; type: biochemical; settings: MMP-2 Inhibition IC50, APMA-activated MMP-2, 1 hr preincubation at 37°C
T1 sequence (P08253 110-660): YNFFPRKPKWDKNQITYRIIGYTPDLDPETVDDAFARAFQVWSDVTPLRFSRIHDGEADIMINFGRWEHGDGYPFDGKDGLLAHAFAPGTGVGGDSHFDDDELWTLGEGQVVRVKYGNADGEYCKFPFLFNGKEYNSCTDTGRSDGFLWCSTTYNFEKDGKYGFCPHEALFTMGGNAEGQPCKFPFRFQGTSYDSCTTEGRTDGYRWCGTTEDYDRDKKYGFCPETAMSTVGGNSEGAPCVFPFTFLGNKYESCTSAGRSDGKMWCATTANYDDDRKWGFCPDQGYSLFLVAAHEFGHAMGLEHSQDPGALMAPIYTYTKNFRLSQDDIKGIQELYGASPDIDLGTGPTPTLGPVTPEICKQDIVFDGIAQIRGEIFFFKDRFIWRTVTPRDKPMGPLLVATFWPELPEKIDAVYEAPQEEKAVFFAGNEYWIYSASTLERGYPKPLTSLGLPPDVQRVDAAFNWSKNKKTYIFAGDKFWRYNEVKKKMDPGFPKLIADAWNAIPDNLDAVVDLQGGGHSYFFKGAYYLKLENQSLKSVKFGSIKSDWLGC
In short: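 Commercial MMP-2 was activated with APMA. Test compound was preincubated with activated enzyme (40 ng/200 μl) for 1 hr at 37°C, then biotinylated gelatinase substrate was added for 1 hr. The mixture was moved to a biotin-binding plate (30 min, 37°C) and washed. Streptavidin-enzyme conjugate and chromogenic substrate followed, and OD at 450 nm gave relative gelatinase activity.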

[3] = system: PC-3 tumors; type: in vivo, mice; settings: for tumor uptake in intratibial PC-3 tumors: 48 hr after intravenous injection, 15 nmol/mouse
[4] = system: U87 cells; test: Fluorescence microscopy, probe uptake in U87 cells; type: cell-based, human; settings: for uptake/binding in U87 cells: 10 μM, 37°C, 5 min
In short: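 U87 cells grown in DMEM/F-12 with 10% FBS were seeded on cover slips overnight. For blocking, cells were pretreated with doxycycline (5, 25, 100 μM) or unlabelled peptide, then given 10 μM Cy5.5-labelled test compound; uptake samples received the probe alone (10 μM, 37°C, 5 min). After two PBS washes, cells were fixed and stained with 1 μM Sytox Green in 95% ethanol (15 min). Fluorescence microscopy was at ×60.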

[5] = system: gelatinase activity in U87 cell lysates; test: Gelatin zymography; type: biochemical, human; settings: U87 cell lysate, doxycycline 100 μM in incubation buffer
In short: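 U87 cells were lysed in 1% Triton X-100, 50 mM Tris-HCl pH 7.6, 200 mM NaCl, 10 mM CaCl₂, then spun 10 min at 9700 × g. Supernatant was diluted 1:4 in SDS sample buffer, loaded at equal protein and run on 10% gels containing 1 mg/ml gelatin. Gels were washed 4 hr in Triton/CaCl₂ buffer and developed overnight at 37°C (pH 7.6), with doxycycline added, then Coomassie-stained.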

[6] = system: U87 cells; test: Confocal microscopy of U87 cells; type: cell-based, human; settings: 5 min
In short: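 U87 cells (1 × 10⁵) on cover slips in 24-well plates were exposed to 10 μM Cy5.5-labelled test compound or free Cy5.5. They were held 5 min at 4°C or 37°C in the dark, then washed twice with PBS. Nuclei were stained with 1 μM Sytox Green. After two more PBS washes, slides were mounted for confocal imaging at emission 693 nm (Cy5.5) and 488 nm (Sytox Green).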

[7] = target: T1, MMP-2; test: In vitro β-casein degradation assay; type: biochemical; settings: 0, 10, 50, 200 μM; SDS-PAGE
[8] = system: U87 brain tumors; test: In vivo and ex vivo NIRF imaging of intracranial U87 tumors; set-up: species or system mice; settings: 24 hr after intravenous administration, 15 nmol/mouse
[9] = system: PC-3 cells; test: Fluorescence microscopy, probe uptake in PC-3 cells; type: cell-based, human; settings: 10 μM, 37°C, 5 min
In short: (§1)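 Cells were kept in DMEM/F-12 with 10% FBS at 37°C, 5% CO₂, seeded on cover slips and incubated overnight. Cy5.5-labelled test compound (10 μM) was added for 5 min at 37°C. Cells were washed twice with PBS, then fixed and nuclear-stained with 1 μM Sytox Green in 95% ethanol for 15 min. Fluorescence microscopy was at ×60.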

[10] = system: A549 cells; test: Fluorescence microscopy, probe uptake in A549 cells; type: cell-based, human; settings: 10 μM, 37°C, 5 min
In short: as §1

- stability of intact peptide [1]: completely degraded
- pIC50 [2]: 4.52
Compound: CC(C)C[C@@H]1NC(=O)[C@H]([C@@H](C)O)NC(=O)[C@H](Cc2ccccc2)NC(=O)CNC(=O)[C@H](Cc2c[nH]c3ccccc23)NC(=O)[C@H](Cc2c[nH]cn2)NC(=O)[C@H]([C@@H](C)O)NC(=O)[C@H]([C@@H](C)O)NC(=O)[C@@H](N)CSSC[C@@H](C(N)=O)NC1=O [C1, c(CTTHWGFTLC)NH2, reference compound] (H-CTTHWGFTLC-NH2; disulfide 1-10)

- pIC50 [2]: 4.08
Compound: CC(C)C[C@@H]1NC(=O)[C@H]([C@@H](C)O)NC(=O)[C@H](Cc2ccccc2)NC(=O)CNC(=O)[C@H](Cc2c[nH]c3ccccc23)NC(=O)[C@H](Cc2c[nH]cn2)NC(=O)[C@H]([C@@H](C)O)NC(=O)[C@H]([C@@H](C)O)NC(=O)[C@H](C)NC(=O)CCNC1=O [C3, c(ATTHWGFTL-β-Ala)] (cyclo(ATTHWGFTL[βAla]))

Compound: C[C@H]1c2cccc(O)c2C(=O)C2=C(O)[C@]3(O)C(=O)C(C(N)=O)=C(O)[C@@H](N(C)C)[C@@H]3[C@@H](O)[C@@H]21 [doxycycline, reference compound]
- blocking of in vivo uptake of Cy5.5-C6 in PC-3 tumors ([3]; co-injection with doxycycline (data not shown)): could not be blocked
- blocking of Cy5.5-C6 binding to U87 cells ([4]; doxycycline 25 and 100 μM followed by Cy5.5-C6 10 μM): partially blocked
- blocking of gelatinase activity in zymography [5]: could be blocked

Compound: Cy5.5 [reference compound]
- uptake/binding in U87 cells [4]: did not bind to the cells
- cell uptake and distribution at 37°C [6]: minimal uptake

Compound: Cy5.5-c(CTTHWGFTLC)NH2 ({Cy5.5}-CTTHWGFTLC-NH2; disulfide 1-10) [Cy5.5-C1]
- tumor uptake in intratibial PC-3 tumors [3]: tumor targeting could not be detected
- uptake/binding in U87 cells [4]: to a less degree
- inhibition of β-casein degradation by MMP-2 [7]: inhibited the degradation of β-casein in a dose-dependent manner

Compound: Cy5.5-c(KAHWGFTLD)NH2 ({Cy5.5}-KAHWGFTLD-NH2; lactam 1-9) [Cy5.5-C6]
- localization to orthotopic U87 gliomas [8]: readily visible
- tumor uptake in intratibial PC-3 tumors [3]: clearly visualized
- uptake/binding in U87 cells [4]: rapidly taken up
- cell uptake at 4°C ([6]; 4°C): substantially reduced
- cell uptake and distribution at 37°C [6]: distributed to cell cytosol and nuclei
- inhibition of β-casein degradation by MMP-2 [7]: inhibited the degradation of β-casein in a dose-dependent manner
- uptake in PC-3 cells [9]: taken up
- binding to A549 cells (minimal MMP-2 activity) [10]: did not bind

Compound: Cy5.5-c(KHGLTWFAD)NH2 ({Cy5.5}-KHGLTWFAD-NH2; also: cyclic, ring type and sites not given here) [Cy5.5-C7]
- tumor uptake in intratibial PC-3 tumors [3]: not taken up by the tumors
